The source of these data is PubChem BioAssay.

The structures appear in SMILES notation. Activity calls are given as the source filed them.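 How the source made its calls, unless noted: active means Her2 level under about 52% in both replicate screens, with viability over 70% of control (limit read from the data); inconclusive means Her2 under the limit in one screen only, or viability under 70%; inactive means Her2 level above the set limit.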

The nature of assay [1]: Her2 expression decrease, cell viability multiplex – SKBR3 breast tumor cells, AlphaScreen, ATP viability, primary screen (AID 461).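 On Her2 level: lower value means less Her2 protein in the cells.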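 On viability: percent of carrier control wells set as 100% viability.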 As to conditions: SKBR3 Her2 protein level, 18-24 h, measured here: SKBR3 viability, ATP luminescence, at 10 µM. For orientation: In Alpha technology, singlet oxygen from a donor bead excites a nearby acceptor bead.
Assay [2] concerns the target Receptor tyrosine-protein kinase erbB-2 (Homo sapiens) (UniProt P04626). The assay is described as above. Conditions: 18-24 h, at 10 µM, stronger effect = lower value.
A short description of assay [3]: reduced viability of SK-BR-3 breast cancer cells – cell-based, 24 h, human, pilot screen (AID 572;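 active means viability at or below 10% of carrier control in both of two separate runs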;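 further: compound exposure lasted between 18 and 24 h rather than exactly 24 h; 100% = carrier-treated control wells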). Conditions: SK-BR-3 viability, CellTiter-Glo luminescence, at 10 µM, stronger effect = lower value. On the technique in general: Cellular ATP, detected with luciferase, serves as a proxy for viable cell number.
Assay [4] is described as follows: HUVEC growth inhibition – cell-based, human, primary screen (AID 575;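 active means viability at or below 30% in both replicate assays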;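 further: 100% = median of untreated cell wells with 0.1% DMSO on each plate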). As to conditions: HUVEC proliferation, CellTiter-Glo luminescence, 72 h; at 10 µM; stronger effect = lower value. Put shortly: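 System: primary human umbilical vein endothelial cells; Quantity: 1250 endothelial cells in each well; Buffer or medium: supplemented EBM, 2% fetal bovine serum; Doses: one dose, 10 µM final, 0.1% DMSO; Incubation: 72 h compound incubation; Technique: ATP-based CellTiter-Glo luminescent read; Evaluation: percent of median DMSO-control luminescence; Controls: vehicle and MePR control wells.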

Assay [5] in a line: H69AR cell proliferation blockers – human, duplicate replicates, primary screen (AID 580;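 active means viability at or under a set limit in both replicates, limit being median viability minus 3 SD, cut at about 48% in these data, passing the limit was not always enough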;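 further: 100% = mean luminescence of untreated wells and 0% = no signal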). Conditions: H69AR lung tumor cells viability, ATP luminescence, 72 h; at 10 µM; stronger effect = lower value.
Assay [6] in a line: MRP1 drug-resistance reversers in H69AR cells – cell-based, doxorubicin co-treatment, pilot screen (AID 601;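 active means viability loss from added drug above about 55%, and viability with drug at most 40%, in both replicates, limit read from the data, passing the limit was not always enough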). As to conditions: CellTiter-Glo, 72 h, at 10 µM; for differential viability (reversal): stronger effect = higher value.
Assay [7] is described as follows: yeast transport mutant growth inhibition pilot in 384-well plates, post-Golgi transport modulator project (AID 636; in the data active means inhibition above about 31%). As to conditions: absorbance 615 nm, about 18 h, stronger effect = higher value.
Assay [8] can be described thus: growth suppression of yeast trafficking mutant, preliminary HTS, modulators of trafficking downstream of Golgi apparatus project, 1536-format plate, OD 615 nm (AID 637; in the data active means inhibition above about 30%). Conditions: yeast transport mutant growth, absorbance 615 nm, 18 h; stronger effect = higher value.
[9] abbreviates: H69AR cells + 2 uM doxorubicin, measured here: viability with 2 uM doxorubicin, stronger effect = lower value.
Setting [10] is: H69AR cells, compound alone cytotoxicity.

Sequence of Receptor tyrosine-protein kinase erbB-2 (Homo sapiens) (P04626 whole entry, looked up): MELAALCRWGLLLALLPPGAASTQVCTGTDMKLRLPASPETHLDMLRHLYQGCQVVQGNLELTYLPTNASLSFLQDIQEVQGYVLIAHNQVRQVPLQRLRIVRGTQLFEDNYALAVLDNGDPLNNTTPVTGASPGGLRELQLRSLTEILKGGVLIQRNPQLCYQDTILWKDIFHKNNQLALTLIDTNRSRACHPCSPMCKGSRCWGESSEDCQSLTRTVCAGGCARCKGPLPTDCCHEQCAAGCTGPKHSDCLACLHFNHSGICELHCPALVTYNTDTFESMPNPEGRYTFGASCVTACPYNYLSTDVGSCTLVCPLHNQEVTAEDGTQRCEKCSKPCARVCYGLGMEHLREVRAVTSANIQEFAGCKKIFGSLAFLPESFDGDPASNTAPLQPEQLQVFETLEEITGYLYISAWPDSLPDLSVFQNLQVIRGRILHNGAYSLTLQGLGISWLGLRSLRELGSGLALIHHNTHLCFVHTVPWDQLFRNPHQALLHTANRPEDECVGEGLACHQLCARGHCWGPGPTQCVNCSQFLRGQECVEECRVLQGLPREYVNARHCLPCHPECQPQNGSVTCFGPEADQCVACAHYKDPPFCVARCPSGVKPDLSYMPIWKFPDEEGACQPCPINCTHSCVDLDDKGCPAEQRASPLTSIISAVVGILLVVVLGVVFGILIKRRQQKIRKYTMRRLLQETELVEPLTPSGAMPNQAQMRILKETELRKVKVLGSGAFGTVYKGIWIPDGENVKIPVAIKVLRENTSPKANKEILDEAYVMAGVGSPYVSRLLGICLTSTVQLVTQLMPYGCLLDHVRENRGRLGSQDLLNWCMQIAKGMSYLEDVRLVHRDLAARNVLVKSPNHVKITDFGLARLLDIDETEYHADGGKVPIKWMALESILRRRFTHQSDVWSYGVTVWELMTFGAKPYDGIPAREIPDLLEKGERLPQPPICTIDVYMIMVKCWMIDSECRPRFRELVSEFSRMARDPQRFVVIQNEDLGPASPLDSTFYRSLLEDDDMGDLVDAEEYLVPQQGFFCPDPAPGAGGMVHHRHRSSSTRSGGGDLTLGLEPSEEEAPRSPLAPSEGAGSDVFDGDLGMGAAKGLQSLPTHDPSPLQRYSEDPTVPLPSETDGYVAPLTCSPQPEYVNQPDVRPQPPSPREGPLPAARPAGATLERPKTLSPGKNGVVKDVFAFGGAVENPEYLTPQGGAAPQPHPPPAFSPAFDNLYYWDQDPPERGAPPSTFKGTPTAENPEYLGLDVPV

`O=C(N1CCN(Cc2ccccc2)CC1)C12CC3CC(CC(C3)C1)C2`: the viability in assay [1] was 83%; in assay [3], 83% (inactive); in assay [4], 80.4% (inactive); in assay [5] it was 83.4% (inactive); in assay [6] (setting [9]) it was 88.9%; in assay [6] (setting [10]) it was 83.4%. Besides, the Her2 level in assay [2] was 98% (inactive). In addition, the differential viability (reversal) in assay [6] (H69AR cells + 2 uM doxorubicin) was -5.52% (inactive). For the same molecule, the inhibition is -5.54% (inactive) in assay [7] and -0.67% (inactive) in assay [8].

In the case of `Cc1nc2cc(Cl)ccc2n1CCO`, the viability in assay [1] was 101%; in assay [3] it was 101% (inactive); in assay [4] it was 102% (inactive); in assay [5], 92% (inactive); in assay [6] (setting [9]) it was 84.4%; in assay [6] (setting [10]), 92%. In addition, the Her2 level in assay [2] is 95.5% (inactive). The differential viability (reversal) in assay [6] (H69AR cells + 2 uM doxorubicin) is 7.68% (inactive). Further, the inhibition in assay [7] was -9.86% (inactive); in assay [8], 0.32% (inactive).

Take `Cc1ccc(C)c(NC(=O)c2ccc3c(c2)N(Cc2ccc(F)cc2)C(=O)CS3=O)c1` (stereo not given): the viability is 85.5% in assay [1]; 85.5% (inactive) in assay [3]; 95.2% (inactive) in assay [4]; 97.1% (inactive) in assay [5]; 93.1% in assay [6] (setting [9]); 97.1% in assay [6] (setting [10]). The Her2 level in assay [2] was 102% (inactive). The differential viability (reversal) in assay [6] (H69AR cells + 2 uM doxorubicin) was 3.96% (inactive). Besides, the inhibition is -1.6% (inactive) in assay [7] and -0.66% (inactive) in assay [8].

With `COc1ccc(OC)c(C2/C(=C(\O)c3ccc4c(c3)OCCO4)C(=O)C(=O)N2CCCN(C)C)c1` (stereo not given), the viability in assay [1] was 102%; in assay [3], 102% (inactive); in assay [4], 111% (inactive); in assay [5] it was 101% (inactive); in assay [6] (setting [9]), 91.3%; in assay [6] (setting [10]), 101%. In assay [2], the Her2 level was 76.5% (inactive). In assay [6] (H69AR cells + 2 uM doxorubicin), the differential viability (reversal) is 9.38% (inactive). The inhibition in assay [7] is -4.05% (inactive); in assay [8], -3.81% (inactive).

For the molecule `CCn1c(=O)c(C(=O)NCCc2ccccc2)c(O)c2ccccc21`, the viability in assay [1] was 99%; in assay [3], 99% (inactive); in assay [4], 58.8% (inactive); in assay [5], 61.6% (inactive); in assay [6] (setting [9]), 87.6%; in assay [6] (setting [10]), 61.6%. Also, the Her2 level in assay [2] was 102% (inactive). The differential viability (reversal) in assay [6] (H69AR cells + 2 uM doxorubicin) is -26% (inactive). Besides, the inhibition in assay [7] was -1.03% (inactive); in assay [8], -5.17% (inactive).

For `O=C(CS(=O)CC(=O)Nc1cccc2c1CCCC2)Nc1ccc(F)cc1` (stereo not given), the viability in assay [1] was 114%; in assay [3] it was 114% (inactive); in assay [4], 88.3% (inactive); in assay [5] it was 102% (inactive); in assay [6] (setting [9]) it was 97.8%; in assay [6] (setting [10]) it was 102%. Moreover, in assay [2], the Her2 level was 103% (inactive). For the same molecule, the differential viability (reversal) in assay [6] (H69AR cells + 2 uM doxorubicin) was 4.67% (inactive). Moreover, the values for the inhibition in assay [7] and in assay [8] were -6.93% (inactive) and 4.1% (inactive), respectively.

Consider `Cn1cccc1Cc1nnc(SCC(=O)Nc2ccc(F)cc2)n1-c1ccc(F)cc1`, for which the viability in assay [1] is 86%; in assay [3] it was 86% (inactive); in assay [4] it was 71.9% (inactive); in assay [5] it was 80.2% (inactive); in assay [6] (setting [9]), 90.1%; in assay [6] (setting [10]) it was 80.2%. For the same molecule, the Her2 level in assay [2] was 93% (inactive). Moreover, the differential viability (reversal) in assay [6] (H69AR cells + 2 uM doxorubicin) is -9.93% (inactive). Moreover, the inhibition in assay [7] was 0% (inactive); in assay [8], -1% (inactive).

As for `CC(C)Cn1c(=O)c(C2=NS(=O)(=O)c3ccccc3N2)c(O)c2ccccc21`, the viability in assay [1] was 118%; in assay [3] it was 118% (inactive); in assay [4], 97% (inactive); in assay [5], 98.1% (inactive); in assay [6] (setting [9]), 99%; in assay [6] (setting [10]), 98.1%. The Her2 level in assay [2] is 86.5% (inactive). Further, in assay [6] (H69AR cells + 2 uM doxorubicin), the differential viability (reversal) was -0.935% (inactive). Moreover, the inhibition is -2.21% (inactive) in assay [7] and 1.8% (inactive) in assay [8].

Consider `O=C(CSc1nc2ccsc2c(=O)n1NC(=O)c1ccccc1)Nc1nccs1`, for which the viability in assay [1] was 105%; in assay [3] it was 105% (inactive); in assay [4], 96.9% (inactive); in assay [5], 100% (inactive); in assay [6] (setting [9]), 98%; in assay [6] (setting [10]) it was 100%. For the same molecule, the Her2 level in assay [2] was 86.5% (inactive). Moreover, the differential viability (reversal) in assay [6] (H69AR cells + 2 uM doxorubicin) was 2.06% (inactive). Also, the inhibition is -4.74% (inactive) in assay [7] and -2.83% (inactive) in assay [8].

In the case of `COc1cccc(-n2nnnc2SCC(=O)NCc2ccco2)c1`, the viability in assay [1] is 117%; in assay [3], 117% (inactive); in assay [4], 90.5% (inactive); in assay [5] it was 83.2% (inactive); in assay [6] (setting [9]), 77.2%; in assay [6] (setting [10]) it was 83.2%. Also, the Her2 level in assay [2] was 92.5% (inactive). The differential viability (reversal) in assay [6] (H69AR cells + 2 uM doxorubicin) was 5.98% (inactive). Further, the inhibition in assay [7] was -4.8% (inactive); in assay [8], 4.52% (inactive).

Regarding `CC(C)(C)n1ncc2c(=O)n(CC(=O)NCc3ccco3)cnc21`, the viability in assay [1] is 91.5%; in assay [3] it was 91.5% (inactive); in assay [4], 111% (inactive); in assay [5], 68.5% (inactive); in assay [6] (setting [9]), 80.8%; in assay [6] (setting [10]), 68.5%. Besides, the Her2 level in assay [2] was 94% (inactive). In addition, in assay [6] (H69AR cells + 2 uM doxorubicin), the differential viability (reversal) is -12.3% (inactive). Besides, the results for the inhibition in assay [7] and in assay [8] were -1.45% (inactive) and -10.5% (inactive), respectively.

For `O=C(CC(C(=O)N1CCc2ccccc21)n1ccnc1)NCc1cccnc1` (stereo not given), the viability in assay [1] is 100%; in assay [3], 100% (inactive); in assay [4], 97.9% (inactive); in assay [5] it was 89.1% (inactive); in assay [6] (setting [9]) it was 100%; in assay [6] (setting [10]) it was 89.1%. For the same molecule, the Her2 level in assay [2] was 100% (inactive). Besides, in assay [6] (H69AR cells + 2 uM doxorubicin), the differential viability (reversal) is -10.9% (inactive). For the same molecule, the inhibition was 1.17% (inactive) in assay [7] and 1.8% (inactive) in assay [8].

On to `COc1ccc(CN(C(=O)c2oc3ccccc3c2C)C2CCS(=O)(=O)C2)cc1` (stereo not given), for which the viability was 86% in assay [1]; 86% (inactive) in assay [3]; 83.6% (inactive) in assay [4]; 90.5% (inactive) in assay [5]; 81.7% in assay [6] (setting [9]); 90.5% in assay [6] (setting [10]). The Her2 level in assay [2] is 112% (inactive). Moreover, the differential viability (reversal) in assay [6] (H69AR cells + 2 uM doxorubicin) is 8.78% (inactive). Besides, the inhibition is -4.13% (inactive) in assay [7] and -11.1% (inactive) in assay [8].

Regarding `COc1ccc2c(c1)C1(C)CC(C)(C)N2C(=O)N1c1ccccc1` (stereo not given), the viability is 101% in assay [1]; 101% (inactive) in assay [3]; 61.5% (inactive) in assay [4]; 67.3% (inactive) in assay [5]; 84% in assay [6] (setting [9]); 67.3% in assay [6] (setting [10]). Besides, the Her2 level in assay [2] is 89.5% (inactive). The differential viability (reversal) in assay [6] (H69AR cells + 2 uM doxorubicin) was -16.7% (inactive). Moreover, the inhibition in assay [7] was -5.07% (inactive); in assay [8] it was -5.41% (inactive).

Usually viability stands for a read-out of living cells in per cent, often relative to untreated cells. As usually defined, the inhibition is the relative decrease from the control value, in per cent.
